The nature of assay [1]: OD615 S. cerevisiae growth inhibition, permissive medium, pilot counter-assay, permissive growth control for S. cerevisiae lifespan shortening project (AID 705;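 active means growth inhibition above 25% in both replicates, a cutoff set 3 SD above the mean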). Particulars: OD615, 24 h, at 10 µM, stronger effect = higher value. The procedure, abridged: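 System: S. cerevisiae with engineered DeaD lifespan system / Measured by: absorbance (optical density) at 615 nm / Read-out: reduction in yeast growth (OD615) / Times: 4 h cell pre-growth, 24 h exposure at 30 °C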

A short description of assay [2]: Restrictive medium S. cerevisiae growth inhibition, OD615, pilot screen of yeast lifespan reduction project, restrictive growth control (AID 706;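 active means growth inhibition above a set limit, 3 SD over mean compound inhibition, in both replicates, cut at about 43% in these data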;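 further: modified DeaD lifespan yeast strain shifted to restrictive glucose medium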). Particulars: OD615, 48 h, at 10 µM, stronger effect = higher value. The method, boiled down: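 System: Engineered S. cerevisiae DeaD strain | Buffer or medium: Glucose-based CSMM-D restrictive medium | Schedule: 4 h pre-incubation, 48 h exposure at 30 °C | Technique: Optical density at 615 nm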

Assay [3] can be described thus: viability gain of MRP-1-high H69AR cells under doxorubicin, pilot screen, MRP-1 activator project, CellTiter-Glo, duplicate (AID 807;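 active means viability increase at or above a cutoff of the median across tested compounds plus 3 SD, cut at about 8.5% in these data, passing the limit was not always enough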;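 further: compound pretreatment 18-22 h then 72 h combined with doxorubicin; 0% = doxorubicin alone and 100% = vehicle without doxorubicin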). Particulars: H69AR viability with doxorubicin, CellTiter-Glo luminescence; at 10 µM; stronger effect = higher value.
The nature of assay [4]: growth suppression of beta-catenin knockout HCT116, pilot screen, human colon tumor cells (AID 823).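 Further: 0% = wells killed by 20 µM Hyamine and 100% = untreated DMSO cell wells.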 Particulars: CellTiter-Glo, 60 h, at 10 µM, stronger effect = lower value. On the technique in general: Cellular ATP, detected with luciferase, serves as a proxy for viable cell number.
The nature of assay [5]: growth suppression of PTEN-deleted HCT116, pilot screen, cell-based, HCT116 clonal line, CellTiter-Glo (AID 824;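 active means viability at or below 27.92% in each of two runs, the all-compound median minus 4 SD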;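 further: 0% = 20 µM Hyamine control and 100% = vehicle cell control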). The settings on record: 60 h, at 10 µM, stronger effect = lower value.
The nature of assay [6]: inhibitors of the yeast RAM network, pilot screen, dse1pr::URA3 reporter, 5-FOA selection (AID 869;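 active means inhibition over a set limit, the all-compound mean plus 3 SD, in both replicate runs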;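 further: 0% = DMSO wells with no growth and 100% = 10 µM 1-NA-PP1 with full growth; RAM network block rescues cells from 5-FOA so hits raise OD615 growth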). Particulars: S. cerevisiae dse1pr::URA3 5-FOA growth, OD615, 2 d; at 10 µM; stronger effect = higher value; strain carries analog-sensitive mutant Cbk1 kinase.
Assay [7] is described as follows: RAM signaling pathway blockade in yeast – S. cerevisiae, Pdr1DBD-CYC8 efflux-inhibited sensitized strain, primary screen (AID 1298;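 active means RAM network inhibition above 8.4% in each of two replicates, 3 SD over the compound average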;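 further: 0% = DMSO untreated cells without growth and 100% = 10 µM 1-NA-PP1 full growth; higher means more yeast growth rescued from 5-FOA killing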). Particulars: S. cerevisiae cbk1-as DSE1-URA3 strain, 5-FOA growth OD615, 2 d; at 50 µM; stronger effect = higher value.

SMILES strings stand for the structures. Values without a mark were called inactive. Results filed as inconclusive are left out. The source made the active and inactive calls.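 How the source made its calls, unless noted: active means cell viability at or below a set limit in both duplicate runs, the limit being the all-compound median minus 4 SD (cut at about 23% in these data, passing the limit was not always enough); inconclusive means no clear call, values can overlap the other calls; inactive means the rest.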

The term viability denotes a read-out of living cells in per cent, often relative to untreated cells. The term inhibition denotes the change of the read-out against control, counted positive when it falls. As for `Cc1cc(C)c(S(=O)(=O)NCCCN2CCOCC2)cc1Br`, the growth inhibition in assay [1] is -7.38%; in assay [2], -14.8%. For the same compound, the viability increase in assay [3] was -2.34%. Moreover, the viability in assay [4] is 91.8%; in assay [5], 90.9%. Besides, the inhibition in assay [6] was 0.75%. Moreover, the RAM network inhibition in assay [7] is 0.92%.
`Cc1oc(-c2cccs2)nc1CS(=O)CC(=O)NC1CCCCCC1` (stereo unspecified): the growth inhibition was 11.3% in assay [1] and 51.7% (active) in assay [2]. For the same compound, the viability increase in assay [3] was -2.99%. The viability in assay [4] is 75.4%; in assay [5] it was 84.5%. For the same compound, the inhibition in assay [6] is -0.045%. The RAM network inhibition in assay [7] was -1.22%.
As to `CCOC(=O)N1CCN(c2c(N3CCOCC3)c(=O)c2=O)CC1`, the growth inhibition was 1.49% in assay [1] and -13.2% in assay [2]. The viability increase in assay [3] is 0.58%. The figures for the viability in assay [4] and in assay [5] were 106% and 97.2%, respectively. Further, the inhibition in assay [6] was 2.57%. The RAM network inhibition in assay [7] was -0.73%.
For `CCCCCOC(=O)Cn1c(=O)oc2ccccc21`, the results for the growth inhibition in assay [1] and in assay [2] were -7.12% and 4.42%, respectively. The viability increase in assay [3] was -1.13%. The viability in assay [4] is 90.3%; in assay [5] it was 97.8%. For the same compound, the inhibition in assay [6] was 0.385%. The RAM network inhibition in assay [7] is 4.28%.
On to `O=C(CSc1ncnc2c1oc1ccccc12)NCc1ccc(F)cc1`, for which the growth inhibition in assay [1] is -0.505%; in assay [2], -4.67%. Also, the viability increase in assay [3] was -3.33%. The viability in assay [4] is 68.6%; in assay [5], 81%. The inhibition in assay [6] is -0.055%. For the same compound, the RAM network inhibition in assay [7] was -2.13%.
Take `COc1ccc2c(c1)OC13CCN(C)CC1C2C(C(=O)c1ccc(F)cc1)C(=O)N3` (stereo unspecified): the growth inhibition in assay [1] is -25.9%; in assay [2], -21.6%. Further, in assay [3], the viability increase is -4.02%. For the same compound, the viability in assay [4] is 78.9%; in assay [5], 81.4%. The inhibition in assay [6] is 0.27%. Also, the RAM network inhibition in assay [7] was 0.97%.
`C=CCSc1nnc(CSc2nc3sc4c(c3c(=O)[nH]2)CCCC4)n1-c1ccccc1`: the growth inhibition in assay [1] is 9.19%; in assay [2], 37.7%. The viability increase in assay [3] is 0.54%. In addition, the viability in assay [4] is 93.2%; in assay [5] it was 91.2%. Further, the inhibition in assay [6] is 1.42%. Moreover, the RAM network inhibition in assay [7] was 11%.
Turning to `O=C1Nc2cc(Cl)cnc2N2CCCC12` (stereo unspecified), the growth inhibition was -2.57% in assay [1] and 8.33% in assay [2]. Further, the viability increase in assay [3] is -0.67%. Also, the viability in assay [4] is 97.7%; in assay [5], 101%. Further, in assay [6], the inhibition was 0.905%. Moreover, the RAM network inhibition in assay [7] was 0%.
Consider `O=C(NC1CCN(Cc2ccccc2)CC1)c1ccccc1F`, for which the growth inhibition was -3.78% in assay [1] and -11.1% in assay [2]. In assay [3], the viability increase is -1.39%. Further, the viability in assay [4] is 95%; in assay [5] it was 98.9%. The inhibition in assay [6] was 2.02%. Besides, in assay [7], the RAM network inhibition is -0.41%.
For the compound `COc1ccc(CCNC(=O)Cc2cc(=O)[nH]c(=O)[nH]2)cc1OC`, the growth inhibition is 6.42% in assay [1] and 3% in assay [2]. Also, the viability increase in assay [3] was -0.97%. Also, the figures for the viability in assay [4] and in assay [5] were 96.7% and 97.6%, respectively. Further, in assay [6], the inhibition is 1.35%. In addition, in assay [7], the RAM network inhibition was 1.23%.
Turning to `COc1cccc(C2CC(c3ccccc3C)n3nc(N)nc3N2)c1` (stereo unspecified), the growth inhibition is -7.81% in assay [1] and 7.97% in assay [2]. Moreover, in assay [3], the viability increase is -2.32%. For the same compound, the values for the viability in assay [4] and in assay [5] were 107% and 86.5%, respectively. Also, the inhibition in assay [6] is 0.35%. For the same compound, in assay [7], the RAM network inhibition was 8.21%.
Consider `COc1ccccc1N(CC(N)=O)S(=O)(=O)c1ccc(C)cc1`, for which the growth inhibition is 0.675% in assay [1] and -2.73% in assay [2]. The viability increase in assay [3] is -1.48%. For the same compound, the viability in assay [4] is 98.2%; in assay [5], 98%. For the same compound, the inhibition in assay [6] is 0.21%. Besides, in assay [7], the RAM network inhibition was 3.22%.
Consider `CC1CN(C(=O)Nc2ccc3snnc3c2)c2ccccc21` (stereo unspecified), for which the growth inhibition is -4.18% in assay [1] and -6.81% in assay [2]. The viability increase in assay [3] was -2.57%. Further, the viability in assay [4] was 82%; in assay [5], 75%. The inhibition in assay [6] is 2.52%. In addition, in assay [7], the RAM network inhibition was 4.27%.
In the case of `COc1ccc(O)c(C(=O)c2cnn(C(=O)c3cc(C)oc3C)c2)c1`, the growth inhibition in assay [1] is -9.76%; in assay [2], -11.3%. Moreover, the viability increase in assay [3] is -1.89%. The viability was 97.2% in assay [4] and 88.7% in assay [5]. Moreover, the inhibition in assay [6] was 2.02%. In addition, the RAM network inhibition in assay [7] was 1.5%.
Regarding `Cc1cccc(NC(=O)C2CCCN(S(=O)(=O)c3cccc4cccnc34)C2)c1` (stereo unspecified), the results for the growth inhibition in assay [1] and in assay [2] were -13.1% and -9.72%, respectively. Moreover, the viability increase in assay [3] was -1.92%. The figures for the viability in assay [4] and in assay [5] were 87.2% and 74.6%, respectively. Besides, the inhibition in assay [6] was 2.15%. The RAM network inhibition in assay [7] was 3.91%.
In the case of `CCOC(=O)c1cnc2c(C)c(Cl)ccc2c1N1CCOCC1`, the growth inhibition in assay [1] is -1.27%; in assay [2], -2.46%. In assay [3], the viability increase is -6.05%. In addition, the viability in assay [4] was 77%; in assay [5] it was 81.3%. Moreover, the inhibition in assay [6] was 0.755%. In assay [7], the RAM network inhibition was 3.29%.
Turning to `COC(=O)c1c(S(N)(=O)=O)c2ccccc2n1C`, the growth inhibition in assay [1] was -2.33%; in assay [2], 2.71%. The viability increase in assay [3] is -1.28%. Moreover, the results for the viability in assay [4] and in assay [5] were 100% and 102%, respectively. In assay [6], the inhibition is 1.06%. Besides, the RAM network inhibition in assay [7] is 4.32%.
For `CCOC(=O)c1oc2cc(O)ccc2c(=O)c1-c1ccccc1OC`, the growth inhibition in assay [1] is -11.6%; in assay [2], -0.685%. Also, the viability increase in assay [3] was -1.98%. Further, the viability in assay [4] was 98.4%; in assay [5], 92%. In addition, in assay [6], the inhibition was -0.595%. Besides, in assay [7], the RAM network inhibition is 5.56%.
